Assay outcomes (PubChem BioAssay)
PKD1 kinase inh: blocks activity of human protein kinase D1; inhibition, % (test concentration not listed); hit rate 0.056% among 200,000; Q15139; PKD1 kinase fluorescence polarization assay; in the data active = inhibition above about 50%
Target sequence (Q15139 whole entry, looked up): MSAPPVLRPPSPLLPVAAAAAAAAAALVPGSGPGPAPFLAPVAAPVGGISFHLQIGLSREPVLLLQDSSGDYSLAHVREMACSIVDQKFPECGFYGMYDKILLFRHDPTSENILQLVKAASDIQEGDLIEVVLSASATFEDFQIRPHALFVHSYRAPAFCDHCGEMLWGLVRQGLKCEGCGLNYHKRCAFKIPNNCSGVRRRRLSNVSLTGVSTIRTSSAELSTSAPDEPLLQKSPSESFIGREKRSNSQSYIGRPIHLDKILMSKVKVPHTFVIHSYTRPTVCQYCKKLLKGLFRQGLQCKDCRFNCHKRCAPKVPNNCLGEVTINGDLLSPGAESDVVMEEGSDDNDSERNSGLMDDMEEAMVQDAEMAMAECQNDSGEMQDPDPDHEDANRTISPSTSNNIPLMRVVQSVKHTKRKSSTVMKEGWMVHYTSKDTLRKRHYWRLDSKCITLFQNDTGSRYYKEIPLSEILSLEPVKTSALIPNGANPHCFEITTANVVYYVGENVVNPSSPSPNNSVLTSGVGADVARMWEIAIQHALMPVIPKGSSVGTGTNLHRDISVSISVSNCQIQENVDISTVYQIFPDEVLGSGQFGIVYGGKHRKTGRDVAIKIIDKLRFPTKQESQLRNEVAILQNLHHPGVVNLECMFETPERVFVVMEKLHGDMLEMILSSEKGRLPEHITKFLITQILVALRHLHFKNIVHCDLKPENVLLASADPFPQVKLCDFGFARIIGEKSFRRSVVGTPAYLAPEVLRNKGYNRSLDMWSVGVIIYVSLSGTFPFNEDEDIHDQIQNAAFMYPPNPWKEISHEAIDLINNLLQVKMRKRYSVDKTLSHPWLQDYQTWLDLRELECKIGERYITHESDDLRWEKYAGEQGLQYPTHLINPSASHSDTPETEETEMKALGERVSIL
PHOSPHO1 inh: PHOSPHO1 (human) inhibition; AID 1565; hit rate 1.1% among 290,000; inhibition, % at 13.3 µM; recombinant PHOSPHO1, absorbance phosphatase assay; in the data active = inhibition above about 60%
ABCG2 block: inhibitors of human ABCG2 transporter, ABCB1 counter-screen; AID 1325; hit rate 0.1% among 190,000; Q9UNQ0; inhibition, % at 6.6 µM; IgMXP3 cells, JC-1 efflux, flow cytometry;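 active = inhibition above 80%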;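 also: 0% = DMSO and 100% = nicardipine control wells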
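Times: 10 min at 25 °C | Test system: Two drug-resistant human cell lines, ABCG2 and ABCB1 | Quantity: 3 million cells/mL final, two lines in 1:1 ratio | Signal: Flow cytometry, 530 nm JC-1 signal | Dosing: Compound at 6.6 µM | Controls: Nicardipine and DMSO wells | Reagent: JC-1 as fluorescent efflux pump substrate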
HSV augment: HSV replication enhancement. maximum fold increase. AID 1956. hit rate 0.005% among 220,000. HSV replication augmentation in cells, fold increase; in the data active = maximum fold increase above about 1.5; inconclusive = no clear call, values can overlap the other calls; tested in PC3 cells
ABCB1 inh: blocks JC-1 efflux by human ABCB1 transporter; CCRF-Adr cells, flow cytometry; hit rate 0.067% among 190,000; inhibition, % at 6.6 µM; AID 1326; in the data active = inhibition above about 40%;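 also: 0% = vehicle and 100% = reference inhibitor; higher value means more JC-1 retained so stronger ABCB1 efflux block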
NCF1 inh: inhibitors of human p47phox binding. p47phox/p22phox peptide binding, fluorescence polarization, 2 h. inhibition, % at 24.7 µM. P14598. hit rate 0.53% among 220,000;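 active = inhibition above about 30%, limit read from the data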;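 also: 0% = p47phox with labelled peptide and 100% = labelled peptide alone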
The depositor's hits bear a star; i = inactive; ? = inconclusive; . = no result shown; ! = not confirmed by another sample. Shown are actives, neighbours in structure and some others; about 1.6% of the full set was active somewhere.

SMILES	PKD1 kinase inh	PHOSPHO1 inh	ABCG2 block	HSV augment	ABCB1 inh	NCF1 inh
COc1ccccc1-c1nnc(SCCN2CCOCC2)n1-c1ccc(C)cc1	2.6	69.4*	2.7	i	1.1	-2.6
CC1CCC/C(=C\Nc2ccc3c(c2)OCO3)C1=O (stereo not drawn)	1.0	81.4*	1.7	i	0.1	-6.5
Cc1c(NC(=O)COC(=O)c2ccccc2Cl)c(=O)n(-c2ccccc2)n1C	-1.1	35.7	-0.2	i	0.2	-3.8
Cc1cc(O)c(C(C)C)cc1N=C1CSC(=O)N1	-4.1	86.6*	0.1	i	0.0	-3.3
CCSc1nc2c(c(=O)[nH]c(=O)n2C)n1CC(O)COc1ccccc1 (stereo not drawn)	-2.0	28.7	2.7	i	0.6	-2.2
Fc1ccc(-n2[nH]nnc2=S)cc1N1CCCC1	-6.1	77.7*	0.2	i	0.0	-6.0
CCn1cc(-c2n[nH]c(=S)n2-c2ccc(C)cc2Br)c(=O)c2ccc(C)nc21	.	-111.5	.	i	.	-10.8
Clc1cccc(Nc2ncnc3ccc(Br)cc23)c1	-3.1	62.0*	21.4	i	2.2	-23.8
N=C1CCC(=N)c2c1c(O)c1ccccc1c2O	.	23.1	.	i	.	125.0*
COc1ccccc1/C=C/C(=O)Nc1cccc(C(C)=O)c1	-5.9	68.6*	-2.6	i	-1.1	-15.4
O=C(Nc1nnc(C2=COCCO2)o1)c1cccc(Br)c1	.	61.0*	.	.	.	.
O=C(N=Nc1c(O)[nH]c2ccc(Cl)cc12)c1cc(-c2cccs2)nc2ccccc12	8.7	0.8	1.3	i	-0.3	69.7*
COc1cc(C(=O)Nc2nc(C)c(Cc3ccc4c(c3)OCO4)s2)cc(OC)c1OC	0.0	74.3*	9.1	i	1.6	-8.1
CC(=O)Nc1ccc(-c2cn3ccsc3n2)cc1	-4.9	23.4	2.8	i	0.4	-8.8
CCCn1c(=O)c2ccccc2n2c(SCC(=O)c3cc(C)n(CC4CCCO4)c3C)nnc12 (stereo not drawn)	.	66.2*	.	.	.	.
COC(=O)c1cc2sc(Cl)cc2n1CC(=O)NCCC(C)C	1.1	-1.4	0.0	i	0.0	3.1
O=C(Nc1ccccc1)Nc1ccc(C(=O)N2CCOCC2)cc1	-6.0	40.8	-0.1	i	0.1	4.2
CC(=O)Nc1c(O)nc(SCC(=O)Nc2nnc(SCc3ccccc3)s2)[nH]c1=O	0.8	41.7	2.5	i	-1.4	-11.0
COc1cc2c(cc1OC)C(c1ccc(-c3ccc(Cl)cc3Cl)o1)=NCC2	-4.9	17.9	2.6	.	1.2	-9.4
Cc1cc(C(=O)CSc2nnnn2C)c(C)n1CCc1ccc(Cl)cc1	-9.9	81.6*	1.9	i	0.3	1.5
CC1CN(c2oc(-c3ccco3)nc2S(=O)(=O)c2ccccc2)CC(C)O1 (stereo not drawn)	-15.1	75.8*	1.4	i	0.6	-7.6
COCCn1c(-c2ccco2)csc1=Nc1cccnc1	-0.2	97.9*	1.6	i	0.4	-45.8
CN1C(=O)Cc2cc(S(=O)(=O)NCc3cccs3)ccc21	2.6	43.6	-1.0	i	-0.8	-4.9
COCCCNc1nc2c(c(=O)[nH]c(=O)n2C)n1CC(O)COc1ccccc1C (stereo not drawn)	-0.7	4.7	1.0	i	0.2	4.3
COC(=O)CCC(=O)Nc1ccc(S(=O)(=O)Nc2cc(OC)nc(OC)n2)cc1	.	46.3	.	.	.	.
SMILES	PKD1 kinase inh	PHOSPHO1 inh	ABCG2 block	HSV augment	ABCB1 inh	NCF1 inh
CCOc1cccc2sc(Cl)nc12	3.5	42.8	5.7	i	1.1	-1.1
O=C(CSc1n[nH]c(-c2ccccc2)n1)NC(=O)NCc1ccco1	-1.0	87.8*	0.0	i	0.0	-21.3
Nc1ccc2c(c1)OC1(CCCCC1)O2	10.4	25.5	0.3	i	0.2	44.8*
COc1ccc(S(=O)(=O)N2CCN(Cc3cccc(OC)c3OC)CC2)cc1	.	23.5	.	.	.	.
Cc1cc(C(F)(F)F)nn1CC(=O)NNC(=S)NCC(C)C	-3.3	45.4	3.1	i	0.7	-9.9
CCn1c(-c2cccc(Cl)c2)n[nH]c1=S	12.8	94.9*	0.8	i	0.4	-1.5
O=C1C=CC(=O)N1c1cccc(-c2ccccc2)c1	.	78.2*	.	i	.	5.0
COc1ccccc1NC(=S)NNC(=O)c1cc(C)n(C)n1	2.1	69.6*	1.2	i	-0.1	-5.2
O=C(Cn1nc2n(c1=O)-c1ccccc1SC2)N/N=C/c1cccnc1	.	-7.6	.	i	.	4.3
O=c1nc2n(c3ccccc13)Cc1ccccc1-2	.	6.2	.	.	.	.
CCOCCCNc1nc2c(C)cccn2c(=O)c1/C=C1\SC(=S)N(C(C)CC)C1=O (stereo not drawn)	.	24.6	.	?	.	-40.4
Cc1ccc(C(=O)N(CC(=O)NC2CCCC2)c2ccccc2Cl)s1	.	22.8	.	.	.	.
CC(C)(C)c1ccc(C(=O)NNC(=O)C2CCCCC2)cc1	-4.8	-2.0	6.0	i	0.7	31.1*
COc1ccc(NC(=O)CN2C(=O)/C(=C3\SC(=S)N(C4CCS(=O)(=O)C4)C3=O)c3ccccc32)cc1 (stereo not drawn)	.	17.7	.	i	.	52.4*
COc1cc(NC(=O)Cn2cnc3c(nc4n3CCCCC4)c2=O)cc(OC)c1OC	.	75.1*	.	.	.	.
Cc1cc(C)c(C)c(S(=O)(=O)N2CCC(C(=O)OCC(=O)N3c4ccccc4NC(=O)C3(C)C)CC2)c1C	0.6	-1.3	4.3	i	2.1	-54.9
Clc1ccc(Nc2nc(-c3ccncc3)cs2)cc1	-1.0	.	.	i	.	.
O=C(NCc1ccccc1)C1CCC(=O)N(CCN2CCOCC2)C1 (stereo not drawn)	.	39.5	.	.	.	.
O=[N+]([O-])c1cc([N+](=O)[O-])c(Oc2c(F)ccc(F)c2F)cc1NN1CCCCC1	.	-7.3	.	.	.	.
CCOC(=O)c1c(C)n(-c2ccc(C)cc2)c2ccc(OCC(O)CN3CCN(C)CC3)cc12 (stereo not drawn)	-3.4	-21.2	-0.3	i	2.3	54.0*
O=S(=O)(c1ccccc1)N1CCN(c2cc(-c3ccccc3)nc3ncnn23)CC1	-14.3	46.1	2.0	i	3.6	-1.7
COCc1cc(C)c(C#N)c(=S)[nH]1	-6.4	42.0	4.9	i	0.7	-5.3
CC(C)NC(=O)c1sc2nc3c(c(-c4cccs4)c2c1N)CN(C)CC3	-1.9	63.0*	2.4	i	0.9	-10.7
CC(C)c1ccc(S(=O)(=O)/N=C2/C=C(Sc3ncn[nH]3)C(=O)c3ccccc32)cc1	-7.3	6.1	3.0	i	0.5	49.8*
CCOC(=O)CSC1=C(C#N)C(c2ccccc2OCC)C(C#N)C(=O)N1 (stereo not drawn)	-6.0	28.9	-0.8	i	-0.7	-3.4
CCN(CC)S(=O)(=O)c1ccc(C(=O)NCCOC(=O)c2ccc(F)cc2F)cc1	.	40.3	.	.	.	.
CCCCCn1ccc(=N)cc1	6.8	93.4*	2.6	i	0.3	-5.1
C=CCn1c(SCc2nc3ccccc3[nH]2)nnc1-c1ccc(OC)cc1	-2.4	91.4*	2.3	i	0.5	-7.7
CCOc1ccccc1Nc1nc(-c2sc(NC(=O)c3ccccc3)nc2C)cs1	-14.0	87.7*	-2.2	i	-0.6	-13.3
